Each compound was assayed against T1, OR8D1 (Homo sapiens) (UniProt Q8WZ84). Settings: stereoisomer not certain.
T1 sequence (whole entry): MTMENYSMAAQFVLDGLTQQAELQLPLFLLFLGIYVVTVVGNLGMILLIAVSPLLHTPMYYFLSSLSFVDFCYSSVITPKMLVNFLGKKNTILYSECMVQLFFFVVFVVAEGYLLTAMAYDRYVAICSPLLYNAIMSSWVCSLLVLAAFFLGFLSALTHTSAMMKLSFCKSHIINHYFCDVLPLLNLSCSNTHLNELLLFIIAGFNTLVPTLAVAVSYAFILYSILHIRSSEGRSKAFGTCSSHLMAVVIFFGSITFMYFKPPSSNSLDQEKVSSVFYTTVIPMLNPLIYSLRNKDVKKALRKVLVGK
Outline: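 Whether a receptor–molecule pair is responsive (active) rests on the original authors' judgment that its measured signal was statistically different from baseline. Pairs without that judgment are non-responsive (inactive). Sources used varied assay methods, commonly transient luciferase assays in mammalian cell lines.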
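Note: active if original authors judged signal statistically different from baseline.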

Odorant receptor agonist call, inactive:
CC(C)CCO
CCCCCC1CCC(=O)O1 (configuration not stated)
Cc1c[nH]c2ccccc12
CC(=O)OCCc1ccccc1
OCCc1ccccc1
COc1nccnc1CC(C)C
CCCC(S)CCO (configuration not stated)
CC(=O)OCC=Cc1ccccc1
CCCCCC=CC=O
C=CC(=O)CC
CC=CC(=O)C(C)CC (configuration not stated)
CCCSSCCC
CCCCC1OC(=O)CC1C (configuration not stated)
CCCCCCCC(=O)[O-].[H+]
OCC=Cc1ccccc1
CCOC(=O)c1ccccc1
CC(C)=CC1CC(C)CCO1 (configuration not stated)
CCOC(=O)C(C)C
COC1=C(C)OC(C)C1=O (configuration not stated)
CCCCCCCC(=O)OCC
CCCSSSC
CC(=O)c1cnccn1
COC(=O)C(C)C
CCCCCC(C)O (configuration not stated)
C=C1CCC2(C(C)C)CC12 (configuration not stated)
CCCCCC=O
CCC(C)c1nccnc1OC (configuration not stated)
CCCCC1CCC(=O)O1 (configuration not stated)
CCC(=O)C(C)S (configuration not stated)
CCOC(=O)CCSC
COc1ccc2ccc(=O)oc2c1
Cc1ccc(C(C)C)cc1
CCCCC(=O)O
CCCCCCCC(C)=O
CC(=O)c1ccc(C)cc1
CC(=O)C(C)O (configuration not stated)
CCC(C)CCC(=O)[O-] (configuration not stated)
